How the values were obtained:
[1] = Inhibition of HIV1 reverse transcriptase p66 K103N/[…] double mutant associated RNA dependent DNA polymerase activity expressed in Escherichia coli assessed as reduction in [3H]dTTP incorporation using poly(rA)/oligo(dT) as template/primer by scintillation counting analysis; parameters: species or system Human immunodeficiency virus 1
[2] = biological target: Human immunodeficiency virus type 1 reverse transcriptase (Human immunodeficiency virus 1, UniProt Q72547, Y181I); test: Inhibition of HIV1 reverse transcriptase p66 Y181I mutant associated RNA dependent DNA polymerase activity expressed in Escherichia coli assessed as reduction in [3H]dTTP incorporation using poly(rA)/oligo(dT) as template/primer by scintillation counting analysis
[3] = test system: Human immunodeficiency virus 1; test: Antiviral activity against HIV1 harboring reverse transcriptase K103N /[…] double mutant infected in human […] cells assessed as protection against virus-induced cytopathic effect measured on day 5 post infection by MTT assay; type: functional, cell-based; details: Human immunodeficiency virus 1, 120 h
[4] = biological target: Human immunodeficiency virus type 1 reverse transcriptase (Human immunodeficiency virus 1, UniProt Q72547, Y181C); test: Inhibition of HIV1 reverse transcriptase p66 Y181C mutant associated RNA dependent DNA polymerase activity expressed in Escherichia coli assessed as reduction in [3H]dTTP incorporation using poly(rA)/oligo(dT) as template/primer by scintillation counting analysis
[5] = test system: Human immunodeficiency virus 1; test: Antiviral activity against HIV1 harboring reverse transcriptase Y181C mutant infected in human […] cells assessed as protection against virus-induced cytopathic effect measured on day 5 post infection by MTT assay; type: functional, cell-based; details: Human immunodeficiency virus 1, 120 h
[6] = test system: Human immunodeficiency virus 1; test: Antiviral activity against HIV1 NL4-3 infected in human […] cells assessed as protection against virus-induced cytopathic effect measured on day 5 post infection by MTT assay; type: functional, cell-based; details: Human immunodeficiency virus 1, NL4-3, 120 h
In short: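 Values are means of two to three independent experiments, each run in triplicate. The lowest detectable concentration is reported where activity fell below the assay limit.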

[7] = test system: Human immunodeficiency virus 1; test: Antiviral activity against HIV1 harboring reverse transcriptase K103N mutant infected in human […] cells assessed as protection against virus-induced cytopathic effect measured on day 5 post infection by MTT assay; type: functional, cell-based; details: Human immunodeficiency virus 1, 120 h
[8] = biological target: Human immunodeficiency virus type 1 reverse transcriptase (Human immunodeficiency virus 1, UniProt Q72547); test: Inhibition of HIV1 NL4-3 reverse transcriptase His-tagged p66/p51 associated RNA dependent DNA polymerase activity expressed in Escherichia coli assessed as reduction in [3H]dTTP incorporation using poly(rA)/oligo(dT) as template/primer by scintillation counting analysis
[9] = test system: Human immunodeficiency virus 1; test: Antiviral activity against HIV1 harboring reverse transcriptase Y188L mutant infected in human […] cells assessed as protection against virus-induced cytopathic effect measured on day 5 post infection by MTT assay; type: functional, cell-based; details: Human immunodeficiency virus 1, 120 h
[10] = biological target: Human immunodeficiency virus type 1 reverse transcriptase (Human immunodeficiency virus 1, UniProt Q72547, K103N); test: Inhibition of HIV1 reverse transcriptase p66 K103N mutant associated RNA dependent DNA polymerase activity expressed in Escherichia coli assessed as reduction in [3H]dTTP incorporation using poly(rA)/oligo(dT) as template/primer by scintillation counting analysis
[11] = test system: Human immunodeficiency virus 1; test: Ratio of EC50 for HIV-1 harboring reverse transcriptase K103N mutant infected in human MT4 cells to EC50 for HIV1 NL4-3 infected in human MT4 cells; type: functional
In short: (§1)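 Fold change calculated as EC50 against the stated resistant mutant HIV-1 strain divided by EC50 against wild-type NL4-3. Both EC50s come from MTT read-out of virus-induced death in MT-4 cells, mean of two to three independent experiments each in triplicate.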

[12] = test system: Human immunodeficiency virus 1; test: Ratio of EC50 for HIV-1 harboring reverse transcriptase Y181C mutant infected in human MT4 cells to EC50 for HIV1 NL4-3 infected in human MT4 cells; type: functional; in short: as §1
[13] = Selectivity index, ratio of CC50 for human MT4 cells to EC50 for HIV1 NL4-3 infected in human MT4 cells; type: toxicity, cell-based; details: read-out: Ratio CC50/EC50
In short: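 SI computed as CC50/EC50, using the MTT-based CC50 in uninfected MT-4 cells and the MTT-based EC50 against HIV-1 NL4-3-induced cell death in MT-4 cells. Experiments were run in triplicate, two to three times.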

[14] = Cytotoxicity against human MT4 cells assessed as cell viability by MTT assay; type: cell-based
In short: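 Uninfected MT-4 cells scored for viability by MTT. […] Values are means of two to three independent experiments, each run in triplicate.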

[15] = test system: Human immunodeficiency virus 1; test: Ratio of EC50 for HIV-1 harboring reverse transcriptase K103N/[…] double mutant infected in human MT4 cells to EC50 for HIV1 NL4-3 infected in human MT4 cells; type: functional; in short: as §1
[16] = test system: Human immunodeficiency virus 1; test: Ratio of EC50 for HIV-1 harboring reverse transcriptase Y188L mutant infected in human MT4 cells to EC50 for HIV1 NL4-3 infected in human MT4 cells; type: functional; in short: as §1

| Structure (SMILES) | IC50 [1] | IC50 [2] | EC50 [3] | IC50 [4] | EC50 [5] | EC50 [6] | EC50 [7] | IC50 [8] | EC50 [9] | IC50 [10] | Ratio EC50 [11] | Ratio EC50 [12] | selectivity ratio [13] | CC50 [14] | Ratio EC50 [15] | Ratio EC50 [16] |
| --- | --- | --- | --- | --- | --- | --- | --- | --- | --- | --- | --- | --- | --- | --- | --- | --- |
| Cc1cc(C)cc(S(=O)(=O)c2c(C(=O)N[C@H](C)c3ccccc3F)[nH]c3ccc(Cl)cc23)c1 | 0.222 µM | 0.456 µM | 2.49 µM | 0.456 µM | 0.0007 µM | 0.0007 µM | 0.0007 µM | 0.087 µM | 0.165 µM | 0.228 µM |  |  |  |  |  |  |
| Cc1cc(C)cc(S(=O)(=O)c2c(C(=O)NCc3ccc4nc(N)[nH]c4c3)[nH]c3ccc(Cl)cc23)c1 | 0.47 µM | 0.284 µM | > 5.89 µM |  | 0.079 µM | 0.0006 µM | 0.018 µM | 0.278 µM |  | 0.183 µM | 30 | 132 | > 9810 | 5.89 µM | >9810 |  |
| Cc1cc(C)cc(S(=O)(=O)c2c(C(=O)Nc3ccnc(C#N)c3)[nH]c3ccc(Cl)cc23)c1 | 0.514 µM | 0.306 µM | > 6.84 µM |  | 0.065 µM | 0.0007 µM | 0.0007 µM | 0.023 µM |  | 0.072 µM | 1 | 92 | > 9770 | 6.84 µM | >9771 |  |
| Cc1cc(C)cc(S(=O)(=O)c2c(C(=O)NCC(=O)NCc3ccncn3)[nH]c3ccc(Cl)cc23)c1 | 0.835 µM | 0.529 µM | 2.31 µM |  | 0.0006 µM | 0.0006 µM | 0.0196 µM | 0.202 µM | 0.449 µM | 0.548 µM | 33 | 1 | > 81400 | > 48.8 µM | >3842 | >743 |
| Cc1cc(C)cc(S(=O)(=O)c2c(C(=O)NCC(=O)NCc3ccco3)[nH]c3ccc(Cl)cc23)c1 | 0.586 µM | 0.461 µM | 18.5 µM |  | < 0.0006 µM | 0.0006 µM | 0.06 µM | 0.145 µM | 1.12 µM | 0.538 µM | >86 |  | > 83400 | > 50 µM | >26477 | >1600 |
| Cc1cc(C)cc(S(=O)(=O)c2c(C(=O)NCc3cccc(N)c3)[nH]c3ccc(Cl)cc23)c1 | 0.035 µM | 0.064 µM | 0.086 µM |  | 0.0007 µM | 0.0007 µM | 0.0007 µM | 0.041 µM | 0.024 µM | 0.066 µM | 1 | 1 | > 76300 | > 53.4 µM | 123 | 34 |
| Cc1cc(C)cc(S(=O)(=O)c2c(C(=O)N[C@H](C)C(=O)NCc3ccco3)[nH]c3ccc(Cl)cc23)c1 | 0.233 µM | 0.276 µM | > 30.2 µM |  | 0.933 µM | 0.0006 µM | 0.311 µM | 0.145 µM | > 30.2 µM | 0.07 µM |  |  |  |  |  |  |
| Cc1cc(C)cc(S(=O)(=O)c2c(C(=O)N[C@@H](C)c3ccccc3F)[nH]c3ccc(Cl)cc23)c1 | > 10 µM | 17.2 µM | > 51.6 µM | 17.2 µM | 0.68 µM | 0.0007 µM | 0.103 µM | 0.175 µM | > 51.6 µM |  |  |  |  |  |  |  |
| Cc1cc(C)cc(S(=O)(=O)c2c(C(=O)N[C@H](C)C(=O)NCc3ccncc3)[nH]c3ccc(Cl)cc23)c1 | > 200 µM | 61 µM | 7.12 µM | 61 µM | 0.181 µM | 0.0007 µM | 0.114 µM | 13 µM | > 23.1 µM | > 50 µM |  |  |  |  |  |  |
| Cc1cc(C)cc(S(=O)(=O)c2c(C(=O)N[C@@H](C)C(=O)N[C@H](C)c3ccncc3)[nH]c3ccc(Cl)cc23)c1 | 0.49 µM | 1.7 µM | 1.26 µM |  | 0.0006 µM | 0.0006 µM | 0.0006 µM | 0.61 µM | 0.742 µM | 0.3 µM |  |  |  |  |  |  |
| Cc1cc(C)cc(S(=O)(=O)c2c(C(=O)N[C@@H](C)C(=O)NCc3ccncc3)[nH]c3ccc(Cl)cc23)c1 | > 40 µM | 0.87 µM | 0.857 µM | 0.87 µM | 0.0007 µM | 0.0007 µM | 0.0007 µM | 0.506 µM | 0.666 µM | 0.417 µM |  |  |  |  |  |  |
| Cc1cc(C)cc(S(=O)(=O)c2c(C(=O)N[C@@H](C)C(=O)NCc3ccco3)[nH]c3ccc(Cl)cc23)c1 | 9.64 µM | 14.2 µM | 1.89 µM |  | 0.0035 µM | 0.0006 µM | 0.0006 µM | 0.113 µM | 0.7 µM | 1.12 µM |  |  |  |  |  |  |
| Cc1cc(C)cc(S(=O)(=O)c2c(C(=O)N[C@@H](C)C(=O)N[C@@H](C)c3ccncc3)[nH]c3ccc(Cl)cc23)c1 | 0.86 µM | 0.44 µM | 1.28 µM |  | 0.0006 µM | 0.0006 µM | 0.0013 µM | 0.43 µM | 0.612 µM | 2.59 µM |  |  |  |  |  |  |
| Cc1cc(C)cc(S(=O)(=O)c2c(C(=O)N[C@H](C)C(=O)N[C@@H](C)c3ccncc3)[nH]c3ccc(Cl)cc23)c1 | 8.42 µM | 9.51 µM | 19.3 µM |  | 0.668 µM | 0.0019 µM | 0.204 µM | 1.19 µM | > 28.5 µM | 3.55 µM |  |  |  |  |  |  |

Reference: ChEMBL document CHEMBL4038304, “Chiral Indolylarylsulfone Non-Nucleoside Reverse Transcriptase Inhibitors as New Potent and Broad Spectrum Anti-HIV-1 Agents” (J Med Chem, 2017)
